Results as given in ChEMBL document CHEMBL2424551, “Synthesis, in vitro evaluation and molecular modelling of naphthalimide analogue as anticancer agents” (2013).
Calls of active or inactive are those of the source. The rule behind the calls is not given here.

Tested on: DNA
Test: Binding affinity to calf thymus DNA assessed as DNA intercalation at 50 uM by fluorescence spectrophotometry
Assay type: nucleic-acid assay
Details: Bos taurus
How it was run: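 Fluorescence titration: increasing ct-DNA added to compound in phosphate buffer (pH 7.0); decrease in emission band at 500 nm monitored; binding constant derived from titration data by Benesi–Hildebrand method.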

Activity: Active
Structure (SMILES): CN(C)CCN1C(=O)c2cccc3cc(N)cc(c23)C1=O
